Measured values published in ChEMBL document CHEMBL4725383 (Bioorg Med Chem, 2020).
Active and inactive are the calls of the source. The rule behind the calls is not given here.

Assays:
[1] = Inhibition of N-terminal His6-tagged human tau K18deltaK280 mutant assessed as inhibition of protein aggregation
[2] = molecular target: T1, Microtubule-associated protein tau (Homo sapiens, UniProt P10636); experiment: Displacement of Bis-ANS from solvent exposed hydrophobic site of non-aggregated human full length recombinant tau-441 expressed in Escherichia coli assessed as reduction in fluorescence intensity at 120 uM incubated for 72 hrs by Bis-ANS fluorescence assay
Outline: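 Competition control: non-aggregated tau441 (909 μg/mL) is held with compound and without heparin for 72 h at 37 °C. It is then mixed with Bis-ANS (100 μM final) for 60 min at room temperature. Fluorescence is read at 25 °C, ex 350 nm, emission 400–600 nm, and loss of 510 nm signal is taken as Bis-ANS displacement from tau hydrophobic sites.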

[3] = molecular target: T1, Microtubule-associated protein tau; experiment: Inhibition of human full length recombinant tau-441 expressed in Escherichia coli assessed as inhibition of heparin-induced protein aggregation by measuring reduction in fluorescence intensity at 5 to 120 uM incubated for 72 hrs by Proteo-stat fluorescence aggregation assay; details: dose microM 5-120, time 72.0 hrs
Outline: (§1)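 Recombinant full-length tau441 (19.8 μM final, 909 μg/mL) is aggregated with heparin (4.95 μM final) in pH 6.8 tau buffer (MES, EGTA, NaCl) for 72 h at 37 °C. Compounds are dissolved in DMSO and added at 5, 40, 120 or 250 μM final. A 10 μL aliquot is mixed 10:1 v/v with Proteostat reagent and read at ex 550/em 600 nm. Triplicates. IC50 comes from a sigmoidal dose-response fit.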

[4] = molecular target: T1, Microtubule-associated protein tau; experiment: Inhibition of human full length recombinant tau-441 expressed in Escherichia coli assessed as inhibition of heparin-induced beta-sheet formation and protein aggregation by measuring fluorescence intensity at 120 uM incubated for 72 hrs by Proteo-stat fluorescence aggregation assay; outline: as §1
[5] = molecular target: T1, Microtubule-associated protein tau; experiment: Inhibition of human full length recombinant tau-441 expressed in Escherichia coli assessed as inhibition of heparin-induced protein aggregation by measuring fluorescence intensity at 120 uM incubated for 72 hrs by Bis-ANS fluorescence assay
Outline: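 Tau441 (19.8 μM) with heparin (4.95 μM) and compound (120 μM) in DMSO/tau buffer pH 6.8 is aged 72 h at 37 °C. A 10 μL aliquot gets Bis-ANS (100 μM final, from stock in 20 mM Tris pH 7.4) for 60 min at room temperature. Emission is scanned 400–600 nm at 25 °C (ex 350 nm) and the 510 nm intensity is taken. Triplicate measurements.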

[6] = molecular target: T1, Microtubule-associated protein tau; experiment: Inhibition of human full length recombinant tau-441 expressed in Escherichia coli assessed as inhibition of heparin-induced protein aggregation by measuring reduction in fibrillization by measuring reduction in short and long filaments and fibrillar network formation at 120 uM incubated for 72 hrs by transmission electron microscopy
[7] = molecular target: T1, Microtubule-associated protein tau; experiment: Inhibition of human full length recombinant tau-441 expressed in Escherichia coli assessed as inhibition of heparin-induced protein aggregation by measuring reduction in fluorescence intensity incubated for 72 hrs by Proteo-stat fluorescence aggregation assay

T1 sequence (P10636 whole entry): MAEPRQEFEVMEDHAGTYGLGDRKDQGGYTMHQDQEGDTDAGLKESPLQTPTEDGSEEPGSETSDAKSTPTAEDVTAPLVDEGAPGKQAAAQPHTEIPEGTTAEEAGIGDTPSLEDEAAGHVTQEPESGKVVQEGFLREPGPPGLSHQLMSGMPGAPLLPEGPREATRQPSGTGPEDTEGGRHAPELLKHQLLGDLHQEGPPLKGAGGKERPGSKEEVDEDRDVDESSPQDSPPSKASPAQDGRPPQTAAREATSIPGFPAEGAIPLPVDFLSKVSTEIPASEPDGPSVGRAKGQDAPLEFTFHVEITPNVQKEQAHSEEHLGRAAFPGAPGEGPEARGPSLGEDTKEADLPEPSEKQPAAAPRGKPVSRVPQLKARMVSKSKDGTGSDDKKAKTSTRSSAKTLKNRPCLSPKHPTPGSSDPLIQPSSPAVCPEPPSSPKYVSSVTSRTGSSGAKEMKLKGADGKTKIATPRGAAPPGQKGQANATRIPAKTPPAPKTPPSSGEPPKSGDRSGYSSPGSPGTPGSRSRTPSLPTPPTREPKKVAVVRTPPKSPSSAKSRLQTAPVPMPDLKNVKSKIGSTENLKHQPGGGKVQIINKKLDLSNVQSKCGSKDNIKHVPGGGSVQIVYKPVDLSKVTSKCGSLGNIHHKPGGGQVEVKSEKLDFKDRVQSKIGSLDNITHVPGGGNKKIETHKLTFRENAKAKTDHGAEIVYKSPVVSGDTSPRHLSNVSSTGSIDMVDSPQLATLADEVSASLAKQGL

Structure (SMILES)	IC50 [1]	inhibition [2]	inhibition [3]	Activity [4]	Activity [5]	inhibition [6]	IC50 ([7]; read-out: IC50)	IC50 [7]	inhibition [5]
O=C(O[C@@H]1Cc2c(O)cc(O)cc2O[C@@H]1c1cc(O)c(O)c(O)c1)c1cc(O)c(O)c(O)c1 [EPIGALOCATECHIN GALLATE]	> 200 µM								
CN(C)c1ccc2nc3ccc(=[N+](C)C)cc-3sc2c1		95%	Active	1000 a.u.	400 a.u.	Active			
CCCN(CCN1CCN(c2ccc(-c3ccc(O)c(O)c3)cc2)CC1)[C@H]1CCc2c(O)cccc2C1		Active	Active	1000 a.u.	1500 a.u.	Active	25 µM		
CCCN(CCN1CCN(c2ccc3[nH]c4ccccc4c3c2)CC1)[C@H]1CCc2nc(N)sc2C1		inactive	inactive	7000 a.u.		inactive		Not Active	inactive
CCCN(CCN1CCN(c2ccc(-c3ccc(O)c(O)c3)cc2)CC1)[C@H]1CCc2nc(N)sc2C1		Active	Active	1000 a.u.	1000 a.u.	Active	21 µM		
CCCN(CCN1CCN(c2ccc(-c3ccccc3)cc2)CC1)[C@H]1CCc2nc(N)sc2C1		inactive	inactive	9000 a.u.		inactive		Not Active	inactive
